This data set has as its target Cytochrome P450 3A4 (Homo sapiens, UniProt P08684). As to the kind of experiment: Binding affinity to C-terminal four-histidine tagged human CYP3A4delta3 to 24 residues expressed in Escherichia coli assessed as spectral dissociation constant by spectrophotometric method. A digest of the protocol:
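Purified recombinant CYP3A4 titrated in 50 mM phosphate pH 7.4 with 20% glycerol and 1 mM DTT, adding small aliquots of compound in DMSO (final solvent <2%). Absorbance spectra recorded on a spectrophotometer. Ks obtained by one- or two-site saturation fitting of absorbance change versus ligand concentration.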

Cytochrome P450 3A4, sequence (P08684 whole entry, the tested form may be a part): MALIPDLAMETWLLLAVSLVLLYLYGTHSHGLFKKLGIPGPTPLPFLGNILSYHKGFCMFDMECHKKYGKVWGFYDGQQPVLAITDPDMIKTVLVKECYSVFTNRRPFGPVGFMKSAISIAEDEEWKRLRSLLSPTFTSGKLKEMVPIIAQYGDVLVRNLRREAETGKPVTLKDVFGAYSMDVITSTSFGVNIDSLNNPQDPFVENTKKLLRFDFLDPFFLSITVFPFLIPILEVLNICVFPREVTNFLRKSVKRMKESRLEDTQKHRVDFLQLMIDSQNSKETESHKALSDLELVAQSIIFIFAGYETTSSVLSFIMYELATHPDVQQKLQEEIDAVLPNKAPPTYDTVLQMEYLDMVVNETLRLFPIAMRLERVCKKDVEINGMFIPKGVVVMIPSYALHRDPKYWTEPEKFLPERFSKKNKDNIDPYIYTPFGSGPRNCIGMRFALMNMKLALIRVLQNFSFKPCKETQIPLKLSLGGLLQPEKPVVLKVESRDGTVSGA

As for `CC(C)(C)OC(=O)NCCCCCC(=O)NCc1cccnc1`, the Kd (as a rule, the concentration at which binding is half-saturated) worked out at 105 µM.
For `c1ccncc1` [CHEBI:16227], the Kd turned out to be 4500 µM.

These data come from BindingDB's records for doi:10.1021/acs.jmedchem.5b01146 (University of California Irvine, 2016).
